These results are taken from ChEMBL document CHEMBL4513216, “Probing the Open Global Health Chemical Diversity Library for Multistage-Active Starting Points for Next-Generation Antimalarials” (ACS Infect Dis, 2020).

The nature of the series: Toxicity liver stage against HepG2, at 10uM. Type of series: cell-based. The arrangement: test concentration 10 uM, cell line HepG2-A16-CD81EGFP. The following applies: human, HepG2-A16-CD81EGFP cells; read-out: INHIBITION
Summed up: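 Uninfected HepG2-A16-CD81EGFP cells, 3 × 10^3 per well, 1536-well, plated on prespotted compound at 10 μM final, parasite-free screening media added to match infected plates; puromycin 10 μM positive, DMSO 0.5% negative; run in parallel with 48 h PbLuc assay at 37 °C, 5% CO2; viability by CellTiter-Glo luminescence, normalized to controls.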

On to `Cc1csc(CNc2cnc3c(c2)c(C)nn3C)n1`, for which the cytotoxicity at 10 µM was found to be 0.739%.
Consider `CN(C)c1cc(C(=O)N2CCN(c3cnccn3)CC2)ccn1`, for which the cytotoxicity at 10 µM is -7.64%.
With `CNC(=O)[C@@]12CCO[C@@H]1CCN(Cc1cccc(C)c1)C2`, the cytotoxicity at 10 µM is -78.4%.
To `COCCN1C[C@@H]2CN(Cc3cccc(C)n3)C[C@@H]2C1=O` belongs 6.66%; to `Cc1nc2cc(=O)[nH]n2c(C)c1CC(=O)NCCCc1ccccc1`, -7.33%; to `COc1cc(C)nc(N2CCN(C(=O)c3cc(Cl)c[nH]3)CC2)n1`, 7.32%.
In the case of `COc1ccccc1N1CCN(Cc2cnc3c(c2)c(C)nn3C)CC1`, the cytotoxicity at 10 µM was -0.949%.
As to `CCCN1CCC2(CC1)CN(C(=O)c1cccnc1)c1ccc(F)cc12`, the cytotoxicity at 10 µM was -104%.
To `O=C(NCC(O)c1ccccc1Cl)c1cccc(-n2cnnn2)c1` (stereo not given) belongs -15.6%; to `CC(CNC(=O)c1cnc[nH]1)Oc1ccc(Cl)cc1` (stereo not given), -7.09%; to `Cc1cc(CN(Cc2cccs2)CC2CCCO2)no1` (stereo not given), 2.86%.
As to `O=C(c1ccncc1F)N1CC2CC1(C(=O)N1CCCC1)C2`, the cytotoxicity at 10 µM is -2.51%.
Under `COc1ccc(-c2nc(C)cc(SCC(N)=O)n2)cc1` stands 5.64%; under `Cc1nn(C)cc1-c1cc(-c2cn(C)nc2C)n(CC(=O)NC2CC2)n1`, 4.46%; under `CC(C)(C)n1ncc2c1NC(=O)CC2c1cccs1` (stereo not given), 3.48%.
Consider `CN(C)C(=O)COC1COC2(CCN(S(C)(=O)=O)CC2)C1` (stereo not given), for which the cytotoxicity at 10 µM is -1.08%.
Under `Cc1noc2ncc(S(=O)(=O)Nc3cc(CC(C)(C)C)[nH]n3)cc12` stands 5.55%; under `O=C(C1CCC1)N1C2CCC(O)(CC2)C1CN1CCOCC1` (stereo not given), -1.63%; under `CCn1cc(C(=O)N(C)[C@@H]2CC[C@@H](N3CCCC3)[C@@H]2O)c(C)n1`, 5.92%.
Under `O=C(C1CCCCC1)N1C[C@H]2CNC[C@H]2C1` stands -11.9%; under `CCCNC(=O)CN1CCOC(c2ccc(Br)cc2)C1` (stereo not given), -2.56%; under `CCC(CNC(=O)Cc1c(C)noc1C)N1CCCC1` (stereo not given), -46.3%.
Take `Cc1nn(C)cc1S(=O)(=O)NCC(C)Cn1cc(Cl)cn1` (stereo not given): the cytotoxicity at 10 µM came to 0.197%.
Under `Cc1ccc(-c2nc(CCNC(=O)NC3CCN(C)CC3)co2)cc1` stands -6.71%; under `CN(C(=O)C1CCN(Cc2cnc3ccccn23)CC1)c1ccccc1`, 38.9%.
With `COc1ncccc1C1CC(=O)NCc2nc3sccn3c21` (stereo not given), the cytotoxicity at 10 µM was determined as 3.86%.
As for `O=C(O)CSc1nnc(-c2ccn[nH]2)n1-c1ccccc1C(F)(F)F`, the cytotoxicity at 10 µM was -3.85%.
As for `CCCc1noc(CN2CCC(NC(=O)c3ccc(C)s3)CC2)n1`, the cytotoxicity at 10 µM is -5.32%.
As for `O=C(Cn1cccn1)NCC1CCCN(Cc2ccccc2)C1` (stereo not given), the cytotoxicity at 10 µM was -16.2%.
Regarding `CCn1nc(C)c2nc(C(C)C)nc(NCCc3ccc(O)cc3)c21`, the cytotoxicity at 10 µM worked out at 18.1%.
Take `Cc1cc(N2CCCN(C(=O)Cc3cccnc3)CC2)ccn1`: the cytotoxicity at 10 µM amounted to 2.5%.
Take `Cc1cc(C(=O)N2CCCCC2c2nc3cc(F)ccc3[nH]2)no1` (stereo not given): the cytotoxicity at 10 µM amounted to 19.6%.
To `CCNc1nc(-c2cccnc2)c(-c2ccnc(N3CCCC3)n2)s1` belongs -5.14%; to `CCC(CO)N(Cc1cccs1)C(=O)Cc1ccc(O)cc1` (stereo not given), 6.57%.
Under `O=S(=O)(N1CCOCC1)N1CCCCC1CCn1cccn1` (stereo not given) stands -0.302%; under `CCC1=N[C@@]2(CC[C@@H]3CN(CC(C)C)C[C@@H]32)C(=O)N1`, 4.32%; under `CCCc1nc(N2CCCN(c3ccncc3)CC2)c2cnn(C)c2n1`, -2.47%.
Consider `O=C(c1c[nH]cn1)N1CCC(F)(F)C2(CCN(c3cnccn3)C2)C1` (stereo not given), for which the cytotoxicity at 10 µM worked out at 8.19%.
For `COc1c(CNCc2cccc(C(=O)N(C)C)c2)c(C)nn1C`, the cytotoxicity at 10 µM is -16.9%.
Under `Cc1cc(C)n(CCC(=O)N2CCC(c3nc(C)no3)CC2)n1` stands 23.3%; under `Clc1cccnc1OC1CCNCC1`, -10.9%.
As to `CN(C)c1cncc(C2CCN(CC3(O)CCCCC3)CC2)n1`, the cytotoxicity at 10 µM is -30%.
Consider `COc1ccc(NC(=O)CNc2ccc(Br)cc2F)cc1`, for which the cytotoxicity at 10 µM came out at 0.795%.
With `O=C1CN(C(=O)c2cc(Cl)ccc2F)c2ccccc2N1`, the cytotoxicity at 10 µM turned out to be 79.6%.
As for `Cc1nc(C)c(C(C)NCc2c(C)nn(C)c2N(C)C)s1` (stereo not given), the cytotoxicity at 10 µM is -4.96%.
`Cc1cc(C)c2c(OCC(=O)N(C)CC(=O)NC(C)C)nn(C)c2n1`: the cytotoxicity at 10 µM amounted to 1.28%.
For the molecule `COc1ncccc1CN1C[C@@H]2COC[C@]2(COc2ccccn2)C1`, the cytotoxicity at 10 µM was -3.87%.
Take `CS(=O)(=O)N[C@@H]1CN(C(=O)c2ccccn2)[C@@H]2CCCO[C@@H]21`: the cytotoxicity at 10 µM was determined as 4.3%.
To `CN(CC(N)=O)CC1(c2ccc(Br)cc2)CC1` belongs 2.17%; to `CCSc1ncccc1C(=O)NCc1ccc(N(C)C)cc1`, 4.36%; to `CN(C)S(=O)(=O)N1CC[C@]2(C[C@@H](OCc3ccccn3)CO2)C1`, 10.1%.
Take `COC(=O)CCC(=O)N1CCc2[nH]nc(-c3ccc4c(c3)OCO4)c2C1`: the cytotoxicity at 10 µM is -8.28%.
To `FC(F)(F)Oc1ccc(-c2noc([C@@H]3Cc4nc[nH]c4CN3)n2)cc1` belongs -7.47%; to `COC(=O)c1cnn(-c2cc(Oc3cccc(C)c3)ncn2)c1N`, 34.1%.
For `CN1CC(Oc2ccccc2)=NC(SCC(=O)Nc2ccc(Cl)cc2)=N1`, the cytotoxicity at 10 µM was -10.2%.
To `Cc1nnc([C@]23COC[C@H]2CN(Cc2cnn(C)c2)C3)o1` belongs -3.77%; to `CC(C)n1ccc(C(=O)N2CCCC(n3cncn3)C2)n1` (stereo not given), -0.312%.
To `CO[C@H]1C[C@@H](O)C12CCN(C(=O)c1cccc(CCC(C)(C)O)c1)CC2` belongs 2.74%; to `CC(C)(N)C(=O)N1CCC(c2nccnc2Oc2ccccc2F)CC1`, -13.9%; to `COc1ccc(S(=O)(=O)N2CCn3cnc(COCC4CC4)c3C2)cc1`, -0.262%.
With `COCCN1C[C@H]2[C@@H](C1)N(Cc1ccc(C)o1)CC[C@H]2OC`, the cytotoxicity at 10 µM was -8.34%.
Regarding `CN(C)CCNC(=O)[C@H]1C[C@H]2CN(C(=O)NCc3ccccc3)C[C@@H]1O2`, the cytotoxicity at 10 µM came out at 1.96%.
Take `C[C@@H]1CN(C(=O)c2cc(COc3ccc4c(c3)OCO4)[nH]n2)C[C@H](C)O1`: the cytotoxicity at 10 µM is -6.37%.
For the molecule `c1csc(CN2CCc3ncnc(C4CCOC4)c3CC2)n1` (stereo not given), the cytotoxicity at 10 µM turned out to be 4.53%.
Take `O=c1[nH]ccn1CCCN1CC=C(c2cnn(-c3ccccc3)c2)CC1`: the cytotoxicity at 10 µM is 7.95%.
For `CCC(O)Cn1nc(CCSC)nc1-c1ccc2[nH]ccc2c1` (stereo not given), the cytotoxicity at 10 µM was 4.96%.
As for `Cc1cc(N2CCCC(OC(=O)CCN3CCCC3=O)C2)nc(C)n1` (stereo not given), the cytotoxicity at 10 µM stood at 2.58%.
On to `CC(C)c1nn(C)c(N(C)C)c1CNCc1ccc2c(c1)OCCO2`, for which the cytotoxicity at 10 µM was -12.6%.
Under `COCCN(C)CCN1CC2(CCN(C3CCOC3)CC2)OC1=O` (stereo not given) stands 4.63%.
Under `CN1C[C@H](O)[C@]2(CCN(Cc3ccc(OC(F)(F)F)cc3)C2)S1(=O)=O` stands -5.57%; under `O=c1[nH]c2nc(NCC3CCCO3)ncc2c(=O)n1-c1ccc(F)cc1` (stereo not given), -5.89%; under `CN(CC(=O)Nc1nncs1)CC1CCCN1c1cccnn1` (stereo not given), -13.7%.
On to `CCc1nn(C)c(Cl)c1CN1CCCC(c2cc(O)nc(C)n2)C1` (stereo not given), for which the cytotoxicity at 10 µM was -2.37%.
For the molecule `Cc1ccc(CN2CCn3cc(CNC(=O)c4cnn(C)c4)nc3C2)s1`, the cytotoxicity at 10 µM was 1.13%.
To `Cn1cccc1CCC(=O)N1CCC2(CC1)c1ccccc1CC2O` (stereo not given) belongs -8.57%.
Under `Cc1cc(S(=O)(=O)NCC2CNCCOC2)c(C)cc1Cl` (stereo not given) stands -0.708%; under `O=C(O)c1ccccc1-c1ccc(CN2CC(c3ccncn3)C2)o1`, 4.54%; under `CC(C)N1CCN(C(=O)c2ccc(Cn3ccccc3=O)o2)CC1`, -13.1%.
To `CN(C)C(=O)CN1CCOCC2(C1)CN(c1ncc(F)cn1)CCO2` (stereo not given) belongs -6.69%; to `CNc1nc(CNC(=O)Nc2cccc(C)c2Cl)cs1`, -9.04%.
Take `CCOC(C(=O)N1CCn2c(CC)nnc2C1)c1ccccc1` (stereo not given): the cytotoxicity at 10 µM worked out at 4.48%.
Turning to `CCN1CCCC1CNCc1cc2ccccc2[nH]c1=O` (stereo not given), the cytotoxicity at 10 µM is 1.78%.
Turning to `CC(=O)N1CCC(C)(c2cc[nH]n2)CC1`, the cytotoxicity at 10 µM is -4.07%.
For the molecule `N#Cc1ccc(OC2CCN(C(=O)c3ccccc3Cl)CC2)nc1`, the cytotoxicity at 10 µM is 3.93%.
In the case of `Cc1ccc2nnc(C(=O)NCC3CCCC3)nc2c1`, the cytotoxicity at 10 µM is 6.47%.
On to `CC(C)NC(=O)C1CN(C(=O)Nc2cccc(F)c2)CC12CCOCC2` (stereo not given), for which the cytotoxicity at 10 µM is -85.8%.
`CC1CCCN(c2ccccc2OCC(=O)NC2CCOCC2)C1` (stereo not given): the cytotoxicity at 10 µM was -23.5%.
Turning to `CCC(=O)N1CCC2(CC1)CN(CCO)Cc1ccccc12`, the cytotoxicity at 10 µM is 5.23%.
Take `Cc1cccc(-n2cc(C(=O)N3CCn4c(C)nnc4C3)nn2)c1`: the cytotoxicity at 10 µM is -10.1%.
`CCN(CC)S(=O)(=O)c1ccc(C(=O)NC(C)(C)C)cc1`: the cytotoxicity at 10 µM is -6.79%.
To `CCS(=O)(=O)CC(=O)Nc1c(C)cnn1Cc1cc(F)ccc1F` belongs -4.96%.
`Cn1cnc(S(=O)(=O)N2C[C@H]3CC[C@@H](C2)N(Cc2cscn2)C3=O)c1`: the cytotoxicity at 10 µM was -20.2%.
Regarding `COCC(c1cccc(C(F)(F)F)c1)N(C)C(=O)c1cccnc1` (stereo not given), the cytotoxicity at 10 µM is -5.28%.
Regarding `Cc1nccn1CCC1CCCCN1C(=O)c1ccc(N(C)C)cc1` (stereo not given), the cytotoxicity at 10 µM was determined as 0.811%.
Take `O=C(O)c1ccc(COc2cccc(Cl)c2)s1`: the cytotoxicity at 10 µM stood at 8.96%.
